# Screening results from PubChem BioAssay.
# Rows were chosen to be rich in hits. Some 4.8% of all compounds tested hit in one or more screens of this group.
# Jurkat NFkB inh: lowers PMA/ionomycin-induced NF-kB signal in Jurkat cells; inhibition, % at 4 µM; AID 435003; PMA/ionomycin-induced NF-kB luciferase reporter, luminescence; hit rate 0.53% among 330,000; in the data active means inhibition above about 50%
# HSF-1 act: increases HSF-1 driven luciferase reporter signal; NIH3T3-HGL HSF-1 luciferase reporter, MG132, 8 h; 100% = twice DMSO control signal; activation, % at 9 µM; hit rate 1.7% among 300,000;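 active means mean replicate activation of at least 50% with a set share of replicates each reaching 50%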
# T cruzi repl: T. cruzi replication inhibition; inhibition, % (no concentration beside the values); hit rate 1.4% among 300,000; T. cruzi beta-gal in NIH3T3, luminescence, 90 h; AID 1885;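 active means mean inhibition across valid replicates above about 55%, limit read from the data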;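 further: signal also drops with host cell toxicity which is not excluded here; higher percent means less beta-gal luminescence so fewer parasites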
#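 compound dosing = single 50 nL compound addition per well in DMSO | material = NIH/3T3 host cells with β-galactosidase reporter T. cruzi | input = 5,000 host fibroblasts per well | timing = ≥90 h infection period, 3 h prior cell attachment | read-out basis = percent inhibition of parasite-derived β-gal signal | detection = GalScreen β-gal luminescence, detergent lysis, 60 min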
# GPR7 antagonist: blocks human GPR7 receptor signaling | P48145 | GPR7-expressing cells, fluorescence antagonist assay | inhibition, % at 4.4 µM | hit rate 1.1% among 290,000; in the data active means inhibition above about 16%, passing the limit was not always enough;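 further: cells stimulated with the agonist NPW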
# Target sequence (P48145 whole entry, looked up): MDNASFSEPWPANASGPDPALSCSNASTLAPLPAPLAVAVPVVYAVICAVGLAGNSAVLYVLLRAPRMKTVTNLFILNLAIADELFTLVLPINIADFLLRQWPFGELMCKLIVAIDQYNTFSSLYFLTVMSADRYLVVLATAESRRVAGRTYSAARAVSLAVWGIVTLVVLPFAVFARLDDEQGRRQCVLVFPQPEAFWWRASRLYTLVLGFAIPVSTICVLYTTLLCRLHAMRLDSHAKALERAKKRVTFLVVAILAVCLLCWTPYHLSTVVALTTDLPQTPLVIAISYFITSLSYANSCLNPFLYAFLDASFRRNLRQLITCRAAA
# 697 NFkB inh: inhibitors of the PMA/ionomycin-induced NF-kB reporter in 697 B cells; 697 B-cell NF-kB luciferase reporter, 16 h; inhibition, % at 4 µM; hit rate 0.33% among 330,000; AID 435022; in the data active means inhibition above about 35%
# HSF1 inh: HSF1 inhibition. hit rate 0.77% among 300,000. AID 2098. NIH3T3-HGL HSE-luciferase, MG132-induced, luminescence 8 h; active compounds read low. activity change, negative = inhibition, % at 7.5 µM (by protocol);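 active means more than half of replicate wells show activity change below -50%, luminescence cut by over half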;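 further: luciferase reports HSF-1 transcriptional activity via heat shock element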
# Hits are given with their value; i = inactive; ? = inconclusive; nt = no result shown.
SMILES,Jurkat NFkB inh,HSF-1 act,T cruzi repl,GPR7 antagonist,697 NFkB inh,HSF1 inh
N#Cc1nc(COc2ccc(Br)cc2)oc1N1CCN(Cc2ccccc2)CC1,nt,nt,nt,29.0,nt,nt
CCC(=O)NC(c1cccs1)c1cc(Cl)c2cccnc2c1O (stereo not given),i,i,59,i,i,?
CSCC[C@H](NC(=O)OC(C)(C)C)C(=O)N1CCC(C(=O)NCC(=O)Nc2ccc(C)cc2)CC1,i,i,i,i,i,i
Cc1ccc(CNC(=O)Cn2ccc3ccccc3c2=O)o1,i,64.3,i,i,i,i
COc1ccc(NC(=S)Nc2ccc(Oc3ccccc3)cc2)cc1,i,i,i,i,i,-65
CCOC(=O)c1cnn(-c2ccccc2)c1-n1cccc1,i,i,i,i,i,-73.7
CCN(Cc1ccccc1)C(=O)C1CCN(CC2CC=CCC2)CC1 (stereo not given),i,i,i,i,i,i
CCN(CC(=O)NC1CCCC1)S(=O)(=O)c1ccc(Br)cc1,i,i,i,i,i,i
CCNc1nc(N)nc(Oc2ccc(OCCOc3ccc(Cl)cc3Cl)nn2)n1,i,i,66.1,i,i,i
Cc1ccccc1C1c2[nH]c3ccccc3c2C[C@H]2C(=O)N(c3ccccc3C(=O)NCCCN3CCOCC3)C(=O)N12 (stereo not given in full),i,i,i,i,i,i
CCN(Cc1ccccc1)C(=O)C1CCN(Cc2sccc2C)CC1,i,i,i,i,i,-56
COC(=O)c1cc(NC(=O)CC2SC(=Nc3ccccc3)N(CCc3c[nH]c4ccccc34)C2=O)cc(C(=O)OC)c1 (stereo not given),i,i,67,i,i,i
COc1ccc(N=C2SCC(c3ccc(C)cc3)=NN2CCO)cc1,i,i,i,i,i,i
COC(=O)c1c(C)oc2ccc(N(C(=O)Oc3ccccc3)S(=O)(=O)c3ccc(Cl)c([N+](=O)[O-])c3)cc12,i,72,i,i,i,i
C=CCn1c(/N=C/c2ccc(N(C)C)cc2)nc2ccccc21,i,i,i,i,i,i
COc1ccc(-c2ccc(=O)n(Cc3cccc([N+](=O)[O-])c3)n2)cc1,i,i,i,39,i,i
CN(CC(=O)NCc1cccnc1)S(=O)(=O)c1ccc(F)cc1,i,i,i,i,i,i
O=[N+]([O-])c1ccc(CN2CCN(c3ccc4ccccc4n3)CC2)cc1,i,i,i,i,i,i
CCN(C(=O)COC(=O)c1ccc2[nH]c3c(c2c1)CCCC3)C1CCS(=O)(=O)C1 (stereo not given),i,i,i,i,i,i
CC1=C/C(=N\NC(=O)c2cccs2)CC(C)(C)C1,i,62,i,i,i,i
O=C(CCl)Nc1ccc(N=Nc2ccccc2)cc1,nt,67.7,i,i,nt,i
Cn1c(=O)cc(SCC(=O)N2CCCC2)c2ccc(Cl)cc21,i,i,i,i,i,i
COc1cccc(-c2c(C(=O)N/N=C/c3ccc(C)s3)nnn2-c2nonc2N)c1,i,i,i,i,i,-87
COc1ccc(C/C(C)=N/NC(=S)Nc2ccc(C(C)C)cc2)cc1,i,i,i,i,i,i
COc1ccc(C2c3cc4c(cc3OC(N3CCOCC3)C2C)OCO4)c(OC)c1 (stereo not given),nt,i,nt,nt,nt,i
SMILES,Jurkat NFkB inh,HSF-1 act,T cruzi repl,GPR7 antagonist,697 NFkB inh,HSF1 inh
CC1(c2nnc(-c3ccc(F)cc3)o2)CC(c2cccc(Cl)c2)=NO1 (stereo not given),i,i,i,nt,i,i
COc1ccc(C2CC3CC(c4ccccc4)N2O3)cc1 (stereo not given),i,i,i,i,i,i
O=C(Nc1ccccc1)c1sccc1Oc1ccc([N+](=O)[O-])cc1F,i,i,63.2,i,i,i
COc1ccc(NS(=O)(=O)c2cccc(N/C(=N\S(=O)(=O)c3ccccc3)c3ccc(F)cc3)c2)cc1,i,i,i,21,i,i
CCOC(=O)N1CCC(NC(=O)c2cccs2)CC1,i,66.5,i,i,i,i
CCc1ccc(S(=O)(=O)Nc2c(C)nc3nc[nH]n3c2=O)cc1,i,i,i,i,i,i
NNc1nc2sc3c(c2c(=O)n1-c1ccccc1)CCCC3,i,i,i,i,i,i
CC1CCN(C(=O)CCc2ccc(Oc3cc([N+](=O)[O-])cc([N+](=O)[O-])c3)cc2)CC1,i,i,i,i,i,i
CC1CC(=O)c2c(cc3c(-c4c(O)cc(O)c5c(O)c6c(cc45)OC(C)CC6=O)c(O)cc(O)c3c2O)O1 (stereo not given),i,i,71,i,i,i
CCc1noc(C)c1C(=O)N1CCCSC1=Nc1ccccc1Cl,i,i,i,nt,i,i
COCC(=O)N1CCN(c2nc3ccccc3o2)CC1,i,i,i,i,i,i
CCCS(=O)(=O)c1nc(S(=O)(=O)c2ccc(C)cc2)c(N2CCc3ccccc3C2)s1,i,54.4,i,i,i,i
O=C(NCC1CCCN(Cc2nccs2)C1)c1cccc2ccccc12 (stereo not given),i,i,i,i,i,i
Cn1c(-c2ccccn2)[n+](C)c2ccccc21,i,i,i,i,i,i
CCCCn1c(SCc2c(C)noc2C)nc2cc(S(N)(=O)=O)ccc21,i,51.7,i,i,i,i
Oc1ccc(-c2csc(-c3cccnc3)n2)cc1O,i,i,i,i,i,i
CCN1CCN(c2oc(COc3ccc(-c4ccccc4)cc3)nc2C#N)CC1,i,i,60.9,i,i,i
O=C(CCS(=O)(=O)c1ccccc1)N(CCCN1CCOCC1)c1nc2ccc(F)cc2s1,i,147,63,nt,i,i
O=C(NCC(=O)N(c1cccnc1)C(C(=O)NC1CCCCC1)c1ccccc1F)c1ccco1 (stereo not given),i,i,i,i,i,i
CC(NC(=O)c1cccnc1)C(c1cccs1)N1CCOCC1 (stereo not given),i,i,65,i,i,i
CC(=O)OCCCNc1cc(Sc2nc3ccccc3s2)c2nonc2c1[N+](=O)[O-],i,i,69,i,i,-79
CN1CCN(NS(=O)(=O)c2cccs2)CC1,i,i,i,i,i,i
Cc1ccc(S(=O)(=O)N(C)C)cc1NC(=S)NC(C)CCC(C)C (stereo not given),i,i,i,i,i,i
CCCn1c(NC(=O)c2cccc(S(=O)(=O)N3CCCC3)c2)nc2ccccc21,i,i,i,i,i,-54
Cc1c(CNCCc2ccc(Cl)cc2)c(C(=O)O)c(C)n1-c1ccccc1,i,i,i,i,i,i
